Measured values as given in paper PMC6077846 (ChemMedChem, 2018).
“Also recorded” adds a separate entry of the source.

Experiments:
P-gp/BCRP = test: PET imaging in P-gp/BCRP dual knock-out mice; type: in vivo
How it was run: (§1)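 Mice under 1.5% isoflurane were given about 7.4 MBq of 11C-labelled test compound i.v. via a tail-vein catheter. Vehicle was ethanol/saline 1:9 with ascorbic acid and Tween. Dynamic microPET ran for 100 min and brain time-activity curves were plotted in SUV. Images were reconstructed by Fourier rebinning and 2D OSEM, with no attenuation or scatter correction.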

cPLA2α [1] = biological target: T1, cPLA2α (Mus musculus, UniProt P47713); test: PET imaging in wild type mice with self-block pretreatment; type: in vivo; settings: blocking agent 2 mg/kg i.v. 30 min before radioligand
T1 sequence (P47713 1-748): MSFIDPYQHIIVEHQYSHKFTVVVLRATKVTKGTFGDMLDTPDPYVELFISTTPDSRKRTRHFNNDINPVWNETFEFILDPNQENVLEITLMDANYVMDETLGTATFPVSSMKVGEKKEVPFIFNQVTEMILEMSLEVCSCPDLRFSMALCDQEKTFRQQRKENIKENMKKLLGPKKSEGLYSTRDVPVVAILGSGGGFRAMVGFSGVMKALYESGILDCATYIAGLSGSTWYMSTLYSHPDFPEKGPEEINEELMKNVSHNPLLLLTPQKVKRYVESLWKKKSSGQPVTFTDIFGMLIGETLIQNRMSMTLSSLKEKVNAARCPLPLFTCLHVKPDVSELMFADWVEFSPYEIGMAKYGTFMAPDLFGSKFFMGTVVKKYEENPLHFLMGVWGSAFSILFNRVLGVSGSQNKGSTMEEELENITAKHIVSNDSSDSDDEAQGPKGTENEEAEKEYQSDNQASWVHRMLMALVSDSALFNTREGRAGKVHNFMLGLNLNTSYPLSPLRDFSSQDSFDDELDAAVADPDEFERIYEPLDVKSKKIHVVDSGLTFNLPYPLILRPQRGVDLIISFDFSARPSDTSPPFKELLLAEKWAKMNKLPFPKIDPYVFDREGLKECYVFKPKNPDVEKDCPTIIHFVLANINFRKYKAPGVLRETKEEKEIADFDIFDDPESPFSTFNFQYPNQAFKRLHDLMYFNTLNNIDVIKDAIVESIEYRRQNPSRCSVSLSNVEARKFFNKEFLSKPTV
How it was run: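 Wild-type mice under 1.5% isoflurane first received unlabelled blocking agent, 2 mg/kg i.v. via tail-vein catheter. Thirty minutes later they were given about 7.4 MBq of 11C-labelled test compound in ethanol/saline (1:9), ascorbic acid and Tween. MicroPET ran for 100 min. Brain time-activity curves were compared with baseline. Reconstruction used FORE/2D OSEM without attenuation or scatter correction.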

[2] = Distribution into cellular blood elements, monkey blood; type: in vitro ADME; settings: absence of autologous plasma
How it was run: (§2)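 Carbon-11 carboxyl-labelled test compound added to freshly drawn heparin-anticoagulated blood. Blood cells were tested with and without autologous plasma, and the fraction of radioactivity bound to cells was determined. Mean ± SD, n = 3.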

Lipophilicity = type: physicochemical; settings: 1-octanol/sodium phosphate buffer, pH 7.4
How it was run: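 The 11C-labelled test compound was partitioned between 1-octanol and 0.15 M sodium phosphate buffer, pH 7.4. The aqueous phase left after extraction was analysed by radio-HPLC on C18 with MeOH:H2O:Et3N (92.5:7.5:0.1) at 4.0 mL/min. The result was decay-corrected and corrected for radioligand instability in the buffer.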

cPLA2α [3] = settings: cPLA2α inhibition; ref [19] and [20]; cited from earlier work
[4] = Distribution into cellular blood elements, rat blood; type: in vitro ADME; settings: absence of autologous plasma
How it was run: as §2

[5] = PET imaging in wild type mice, baseline radioactivity uptake; type: in vivo; settings: i.v. injection
How it was run: as §1

[6] = Stability in aqueous sodium phosphate buffer; type: physicochemical; settings: sodium phosphate buffer 0.15 M, pH 7.4
[7] = Tissue stability in rat brain homogenate; type: in vitro ADME; settings: room temperature, 30 min

SMILES	Peak radioactivity in brain (P-gp/BCRP; P-gp/BCRP dual knock-out mice, i.v. injection)	Efflux transporter (P-gp/BCRP) substrate status (P-gp/BCRP; wild type vs dual knock-out mice brain uptake)	Effect of pretreatment with non-radioactive ligand on brain time-activity curve (cPLA2α [1])	Bound to blood cells [2]	logD (Lipophilicity)	IC50 (cPLA2α [3])	Bound to blood cells [4]	Peak radioactivity in brain [5]	Stability in buffer [6]	Stability in rat brain homogenate [7]
CC(C)C(=O)c1cn(CC(=O)COc2ccc(Oc3ccccc3)cc2)c2ccc(C(=O)O)cc12 [[^11C]1, 3-isobutyryl-1-(2-oxo-3-(4-phenoxyphenoxy)propyl)-1H-indole-5-carboxylic acid]	0.5 SUV	not efflux transporters substrates; also recorded: not a brain P-gp or BRCP efflux transporter substrate	did not alter	More than 94%	2.1 ± 0.01	12 nM	More than 94%	0.4 SUV		
CC(=O)c1cn(CC(=O)COc2ccc(Oc3ccc(C(F)(F)F)cc3)cc2)c2ccc(C(=O)O)cc12 [[^11C]2, 3-acetyl-1-(2-oxo-3-(4-(4-(trifluoromethyl)-phenoxy)phenoxy)propyl)-1H-indole-5-carboxylic acid]					2.43 ± 0.01	10 nM			98.4±0.2%	97.5%
Cc1noc(-c2cn(CC(=O)COc3ccc(Oc4ccccc4)cc3)c3ccc(C(=O)O)cc23)n1 [[^11C]3, 3-(3-methyl-1,2,4-oxadiazol-5-yl)-1-(2-oxo-3-(4-phenoxyphenoxy)propyl)-1H-indole-5-carboxylic acid]					2.07 ± 0.02	6.1 nM			99.7±0.2%	
CCCCCCCCc1ccc(OCC(=O)Cn2cc(-c3nc(C)no3)c3cc(C(=O)O)ccc32)cc1 [[^11C]4, 3-(3-methyl-1,2,4-oxadiazol-5-yl)-1-(3-(4-octylphenoxy)-2-oxopropyl)-1H-indole-5-carboxylic acid]					1.94 ± 0.15				80.3±3.4%	104%
